Published values gathered from unrelated publications.
Compare with care: the assays were run in different laboratories.
Observed: tubulin polymerisation
Action: inhibitor

`CCCOc1ccc(N(C)c2cc(C)nc3ccc(Cl)cc23)cc1` has an IC50 of 5.4 µM.
`COc1ccc(N(C)c2nc(C)nc3c2CCC3)cc1` has an IC50 of 1.6 µM (absorbance).
With `COc1ccc([S+]([O-])c2ccc(OC)c(OC)c2OC)cc1` (centres unmarked) the IC50 was over 40 µM (absorbance; pH 6.6).
With `COc1cc2c(cc1OS(N)(=O)=O)CCN(Cc1cc(OC)c(OC)c(OC)c1)C2` the IC50 was over 20 µM (absorbance).
The IC50 of `COc1ccc(N(C)c2nc(C)nc3c2C[C@@H](C)C3)cc1` (racemic) is reported as 1.9 µM (absorbance).
For `COc1ccc(/C=C\c2cc(OC)c(OC)c(OC)c2)cc1O`, the IC50 was 1.4 µM (absorbance).
`COc1ccc(S(=O)(=O)c2ccccc2)c(OC)c1OC` gave an IC50 of over 40 µM (absorbance; pH 6.6).
For `COc1ccc(C(=O)c2cc3c(-c4ccccc4)c(O)ccc3o2)cc1`, the IC50 was 2.8 µM (absorbance).
For `COc1ccc(Sc2ccccc2)c(OC)c1OC`, the IC50 was over 40 µM (absorbance; pH 6.6).
The IC50 of `COc1cc2c(cc1O)CCN(Cc1cc(OC)c(OC)c(OC)c1)C2` is reported as over 20 µM (absorbance).
With `CCCOc1ccc(Nc2cc(C)nc3ccc(Cl)cc23)cc1` the IC50 was over 100 µM.
